Compound activity from PubChem.
KCNQ1 act: potentiators or activators of KCNQ1 channel, primary screen, cell-based, thallium flux, high-throughput. Potassium voltage-gated channel subfamily KQT member 1 (Homo sapiens), P51787. CHO-K1 KCNQ1, thallium flux FluxOR fluorescence; hits give high values. 310,000 tested, 0.35% active. B-score at 10 µM;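 active = fluorescence ratio B-score, a plate-corrected score, at least three library SD, with initial intensity B-score within 5 SD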
Target sequence (P51787 whole entry, looked up): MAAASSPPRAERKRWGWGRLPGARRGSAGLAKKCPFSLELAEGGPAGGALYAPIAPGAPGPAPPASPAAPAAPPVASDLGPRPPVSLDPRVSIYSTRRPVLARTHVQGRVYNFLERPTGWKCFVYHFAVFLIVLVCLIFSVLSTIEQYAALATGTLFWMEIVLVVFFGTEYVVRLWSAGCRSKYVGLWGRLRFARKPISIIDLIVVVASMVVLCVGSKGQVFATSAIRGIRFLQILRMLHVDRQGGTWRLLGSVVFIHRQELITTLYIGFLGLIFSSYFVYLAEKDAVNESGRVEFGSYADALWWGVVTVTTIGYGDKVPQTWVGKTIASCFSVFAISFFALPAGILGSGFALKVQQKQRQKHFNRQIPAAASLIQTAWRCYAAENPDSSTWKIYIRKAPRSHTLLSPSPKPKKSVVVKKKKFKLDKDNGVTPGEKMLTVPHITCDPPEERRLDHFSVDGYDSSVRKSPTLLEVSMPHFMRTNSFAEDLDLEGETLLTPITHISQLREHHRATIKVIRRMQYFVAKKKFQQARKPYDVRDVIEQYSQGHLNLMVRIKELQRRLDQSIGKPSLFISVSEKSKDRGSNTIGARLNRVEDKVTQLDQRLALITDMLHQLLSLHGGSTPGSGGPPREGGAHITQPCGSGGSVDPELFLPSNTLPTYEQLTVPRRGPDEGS
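Assay system: CHO-K1 cells stably expressing KCNQ1. Medium: assay buffer for compound exposure, DMSO matched across wells. Timing: 37 °C overnight plating, 90-min dark dye load, 20-min compound pretreatment. Signal: kinetic FluxOR fluorescence, 10 s baseline plus 110 s post-stimulus.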
KCNQ1 block: inhibitors of human KCNQ1 channel, primary screen, cell-based, thallium flux, high-throughput | Potassium voltage-gated channel subfamily KQT member 1 (Homo sapiens), P51787 | CHO-K1 KCNQ1, FluxOR thallium flux fluorescence; hits give high values | B-score at 10 µM | 310,000 tested, 1.3% active;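 active = compounds whose thallium flux B-score, printed positive for inhibition, exceeds three library SD while starting fluorescence stays within three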;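 also: channel opened by potassium depolarization with thallium stimulus after 20 min compound exposure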
KCNK3 inh: human KCNK3 channel inhibitors, primary screen, CHO cells, FluxOR thallium flux, B-score | B-score at 10 µM | Potassium channel subfamily K member 3 (Homo sapiens), O14649 | FluxOR fluorescence; hits give low values | 340,000 tested, 0.84% active;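 active = B-score under library mean minus 4 SD, starting fluorescence ratio at most library mean plus 5 SD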;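 also: more negative B-score means stronger inhibition of thallium flux through KCNK3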
KCNK9 inh: KCNK9 potassium channel inhibitors, primary screen, HEK293 cells, thallium flux | FluxOR thallium flux fluorescence; hits give low values | B-score at 10 µM | 310,000 tested, 1.2% active | AID 488922, 2010;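 active = ratio B-score over 3 SD below the library mean, with starting fluorescence within 5 SD of its mean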;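 also: negative B-score means less thallium flux so channel inhibition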
Cl transport mod: KCC2 cotransporter modulators, thallium flux, primary screen, cell-based, HEK293 KCC2, FluoZin-2 fluorescence, MLSMR. Solute carrier family 12 member 5 (Homo sapiens), Q9H2X9. 190,000 tested, 2.2% active. KCC2 cells, thallium flux FluoZin-2 fluorescence. B-score of Tl+ flux slope (higher = more flux/activation; lower = inhibition) at 10 µM;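 active = thallium flux slope and its plate-corrected score both differing from the plate sample mean at a set confidence after two filtering rounds, in either direction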;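 also: slope of fluorescence scaled to starting intensity during 10 to 20 s after thallium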
hERG protect: hERG rescue from dofetilide block, primary screen, cell-based, CHO-hERG, FluxOR thallium flux, dofetilide IC70 | Voltage-gated inwardly rectifying potassium channel KCNH2 (Homo sapiens), Q12809 | dofetilide IC70 present | activation (rescue from dofetilide block), less the hit threshold, % at 10 µM | 310,000 tested, 0.51% active;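 active = activation above the mean of controls blocked by dofetilide plus 5 SD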;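 also: thallium influx through hERG after potassium depolarization seen as dye fluorescence rise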
KCC2 sec1: KCC2 modulators in sodium-free buffer, confirmation, cell-based, HEK293 KCC2, thallium flux, secondary assay | shares compounds with Cl transport mod | FluoZin2 fluorescence; hits give high values | normalised thallium flux (F/F0 slope) at 10 µM | 3,700 tested, 15% active | AID 1713, 2009;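 active = thallium flux slope above the same plate's solvent-only control mean plus 3 SD; inconclusive = the two replicate wells disagree; inactive = no significant difference from solvent-only control wells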
KCC2 bumet counter: thallium flux persisting under bumetanide in KCC2 cells, confirmation, counter-screen for KCC2 modulator project, cell-based, HEK293 KCC2, FluoZin2, secondary assay 3; shares compounds with Cl transport mod; HEK293-KCC2 + bumetanide/ouabain; hits give high values; 3,700 tested, 49% active; normalized thallium flux at 10 µM;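 active = thallium entry rate above the same plate's blocked-transporter control wells by more than 3 SD; inconclusive = the two repeat wells disagree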;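 also: raw slope of fluorescence over initial fluorescence between 10 and 20 s after thallium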
KCC2 secondary2: KCC2 modulators without ouabain present, confirmation, cell-based, HEK293 KCC2, thallium flux, FluoZin2, secondary assay 2. AID 1715, 2009. normalized thallium flux at 10 µM. thallium flux FluoZin2 fluorescence; actives lie on both sides; F/F0 rise rate, 10–20 s post-thallium. shares compounds with Cl transport mod. 3,700 tested, 23% active;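 active = thallium flux slope more than 3 SD above or below the plate's solvent-only control mean, mostly below; inconclusive = the two repeat wells disagreed; inactive = no significant shift from solvent-only controls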
HEK293 Tl flux: thallium flux modulation in parental HEK cells, confirmation, counter-screen for KCC2 modulator project, cell-based, counterscreen 1 | shares compounds with Cl transport mod | HEK293 parental cells, thallium flux FluoZin2, ouabain; baseline-ratio fluorescence slope, 10–20 s after thallium | thallium flux rate (normalised fluorescence) at 10 µM | 3,700 tested, 46% active;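 active = thallium flux rate significantly above the same plate's solvent-only control wells, beyond their mean plus 3 SD; inconclusive = the two replicate wells gave conflicting results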
KCC2 retest ouab: KCC2 inhibitors and activators, ouabain retest, confirmation, HEK-KCC2 cells. shares compounds with Cl transport mod. HEK293-KCC2, thallium flux FluoZin2 fluorescence; bidirectional: low = inhibitor, high = activator. raw Tl+ flux slope (below DMSO = inhibition, above = activation) at 10 µM. 3,700 tested, 48% active;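 active = thallium flux slope beyond 3 SD from same-plate DMSO control mean in most replicates, usually higher, sometimes lower; inconclusive = repeat tests gave conflicting results; inactive = no significant difference from controls in most replicates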;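 also: slope of initial-normalized fluorescence between seconds 10 and 20 after thallium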
HEK counter2: native HEK Tl+ uptake effects, second counter-screen – HEK cells, counterscreen 2, counter-screen for KCC2 modulator project, confirmation | thallium flux slope at 10 µM | AID 1718, 2009 | 3,700 tested, 33% active | shares compounds with Cl transport mod | HEK293 parental, thallium flux FluoZin-2 fluorescence slope;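 active = thallium flux slope above the same plate's solvent-control mean plus 3 SD in both duplicate wells; inconclusive = duplicate wells that disagreed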;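 also: run without ouabain in cells lacking the KCC2 cotransporter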
Numbers stand for hits; . = inactive; ? = inconclusive; / = no result shown. Compounds with a hit are over-represented: about 4.1% of the library has one in this group of screens.

SMILES	KCNQ1 act	KCNQ1 block	KCNK3 inh	KCNK9 inh	Cl transport mod	hERG protect	KCC2 sec1	KCC2 bumet counter	KCC2 secondary2	HEK293 Tl flux	KCC2 retest ouab	HEK counter2
Cn1ncc(Br)c1NC(=O)Nc1ccccc1	.	.	.	.	/	.	/	/	/	/	/	/
CCN1C(=O)c2cccc3c(NC(=O)c4ccccc4)ccc1c23	.	.	.	.	.	.	/	/	/	/	/	/
COC(=O)c1cccc(NC(=O)CCN2C(=O)C3CC=CCC3C2=O)c1 (configuration not stated)	/	/	.	/	/	/	/	/	/	/	/	/
O=C(NCc1ccc(Cl)cc1)c1cc(=O)[nH]c2ccccc12	.	.	.	.	/	.	/	/	/	/	/	/
O=C(CCn1c2c(c3ccccc31)CCCC2)NNC(=O)c1cccc([N+](=O)[O-])c1	.	.	.	.	.	.	/	/	/	/	/	/
COc1ccc(-c2coc3cc(O)cc(O)c3c2=O)cc1	.	.	.	.	.	.	?	.	.	.	0.016	?
Cc1ccnc(NC(=S)NC(=O)c2cncc(Br)c2)c1	.	.	.	.	8.47	.	.	0.0186	.	0.0152	?	0.014
O=C(O)c1sccc1SCc1ccc(Cl)cc1Cl	.	.	.	.	/	.	.	.	0.022	0.0055	0.011	.
CCCn1c(=S)[nH]c2ccccc2c1=O	.	.	.	.	79	.	?	0.12	0.091	0.085	0.1	0.088
CN(C)C(CNC(=O)CSc1nc2sc3c(c2c(=O)n1C)CCCC3)c1ccccc1 (configuration not stated)	/	/	.	/	/	/	/	/	/	/	/	/
C=CCn1c(-c2cc3cccc(OC)c3o2)n[nH]c1=S	.	.	.	.	3.7	.	.	0.014	.	0.013	?	0.016
CCCCn1c(N)c(N(CC(C)C)C(=O)CSc2nn(-c3ccc(F)cc3)c(=S)s2)c(=O)[nH]c1=O	/	/	.	/	/	/	/	/	/	/	/	/
CCOC(=O)c1sc(-c2ccc(C)cc2)c(C#N)c1C	.	.	.	.	5.26	.	.	.	.	.	.	.
O=C(N=C1SC2CS(=O)(=O)CC2N1CCc1ccccc1)C1CC1 (configuration not stated)	.	.	.	.	/	.	/	/	/	/	/	/
CCNC(=S)N/N=C(\C)c1ccc2ccccc2c1	.	.	/	.	20	.	.	0.033	.	?	0.031	.
CC(=O)Nc1ccc(NC(=O)CSc2nnc(N)n2-c2ccccc2)cc1	/	/	.	/	/	/	/	/	/	/	/	/
c1ccc(C2OCCN2c2ccccc2)cc1 (configuration not stated)	/	/	.	/	/	/	/	/	/	/	/	/
COc1cc(OC)cc(C(=O)NC(C(=O)N2CCc3ccccc3C2)C(C)C)c1 (configuration not stated)	.	.	.	.	/	.	/	/	/	/	/	/
CN(C)c1cc(Nc2ccc(O)cc2)c([N+](=O)[O-])c2nonc12	.	.	.	.	.	.	/	/	/	/	/	/
COc1cccc(C2/C(=C(\O)c3ccc4c(c3)OCCO4)C(=O)C(=O)N2CCCN2CCOCC2)c1OC (configuration not stated)	.	.	.	.	/	.	/	/	/	/	/	/
COc1ccc(-c2nn3c(-c4ccccc4)nnc3s2)cc1	.	.	.	.	.	.	/	/	/	/	/	/
CN1C(=O)/C(=C/c2cc3c(cc2Br)OCO3)NC1=S	.	.	.	.	7.07	.	?	0.0229	.	0.0125	0.0314	.
CCOCCCNc1ccc(N2C(=O)CCCC2=O)cc1[N+](=O)[O-]	.	.	.	.	/	.	/	/	/	/	/	/
O=c1c2ccccc2c(-c2n[nH]c(=S)o2)nn1Cc1ccccc1	.	.	.	.	-4.92	.	.	.	?	.	0.0136	?
COc1ccc(/C=C2\CCCC3C2=NN(C(=O)CSc2ncn[nH]2)C3c2ccc(OC)cc2)cc1 (configuration not stated)	.	.	.	.	.	.	/	/	/	/	/	/
CCn1c(O)c(N=NC(=O)CNC(=O)c2ccccc2F)c2ccccc21	.	.	.	.	/	.	/	/	/	/	/	/
O=C(Nc1nc2ccsc2c(=O)s1)c1ccc(F)cc1	.	.	.	.	3.8	.	.	?	.	0.011	.	.
CCCCCCOC(=O)CC1CC(C(C)=O)C1(C)C (configuration not stated)	/	/	.	/	/	/	/	/	/	/	/	/
COc1ccccc1C(=O)NC1CCN(C(=S)NCCc2ccccc2)CC1	.	.	.	.	-3.1	.	.	.	0.025	.	?	.
